In ChEMBL document CHEMBL2029236, “Tubulin binding, protein-bound conformation in solution, and antimitotic cellular profiling of noscapine and its derivatives” (J Med Chem, 2012):
pEC50, pIC50: −log10 of the molar value. Active and inactive are the calls of the source. The calls are words filed in the database; no cut-off is given here.

Legend:
[1] = organism: Bos taurus; assay: Binding affinity to calf brain tubulin assessed as increase in fluorescence at 10 uM by fluorometry relative to control
Summary of the method: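 Fluorescence emission spectra of 10 μM ligand with and without 10 μM tubulin in 10 mM sodium phosphate, 0.1 mM GTP, pH 7.0, 25 °C. Emission intensity (425 nm maximum) and anisotropy were compared between bound and unbound ligand.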

[2] = system: SNU-398; assay: Antiproliferative activity against human SNU398 cells; type: functional, cell-based
Summary of the method: (§1)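 Cell viability assay in hepatocellular carcinoma cell lines; IC50 values derived from concentration–response data and reported in nM.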

[3] = Antiproliferative activity against human PLC/PRF/5 cells; type: functional, cell-based; summary of the method: as §1
[4] = system: SNU-398; assay: Cell cycle arrest in human SNU398 cells assessed as accumulation at G1 phase at 2 uM after 24 hrs by FACS analysis (reference value: 55.8%); type: functional
[5] = system: SNU-398; assay: Cell cycle arrest in human SNU398 cells assessed as accumulation at G2 phase at 2 uM after 24 hrs by FACS analysis (reference value: 38.2%); type: functional
[6] = system: SNU-398; assay: Cell cycle arrest in human SNU398 cells assessed as accumulation at sub-G1 phase at 2 uM after 24 hrs by FACS analysis (reference value: 1.2%); type: functional
[7] = Cell cycle arrest in human PLC/PRF/5 cells assessed as accumulation at G1 phase at 2 uM after 24 hrs by FACS analysis (reference value: 66.8%); type: functional, cell-based
[8] = Cell cycle arrest in human PLC/PRF/5 cells assessed as accumulation at G2 phase at 2 uM after 24 hrs by FACS analysis (reference value: 26.1%); type: functional, cell-based
[9] = Cell cycle arrest in human PLC/PRF/5 cells assessed as accumulation at sub-G1 phase at 2 uM after 24 hrs by FACS analysis (reference value: 1.4%); type: functional, cell-based
[10] = organism: Bos taurus; assay: Inhibition of calf brain tubulin assembly at 1 mM
Summary of the method: (§2)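 Read-out: amount of pelleted polymerized tubulin across a compound concentration range. EC50 taken at 50% reduction of the pellet. Average of three experiments.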

[11] = Inhibition of calf brain tubulin assembly; set-up: species or system Bos taurus; summary of the method: as §2
[12] = organism: Bos taurus; assay: Binding affinity to calf brain tubulin assessed as binding constant by fluorometry; type: tissue-based
Summary of the method: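 Fluorescence titration in 10 mM sodium phosphate, 0.1 mM GTP, pH 7.0, 25 °C. Ligand at 5 μM was titrated with tubulin up to 100 μM. Bound and free ligand were quantified from the change in ligand fluorescence. Binding constant fitted assuming a single site, 1:1 stoichiometry and 0.87 sites per dimer. Average of five experiments.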

[13] = organism: Bos taurus; assay: Inhibition of calf brain tubulin assembly at 10 uM by fluorometry in presence of podophyllotoxin
[14] = organism: Bos taurus; assay: Inhibition of calf brain tubulin assembly at 10 uM by fluorometry in presence of vinblastine
[15] = organism: Bos taurus; assay: Inhibition of calf brain tubulin assembly at 10 uM by fluorometry in presence of isohomohalichondrin
[16] = organism: Bos taurus; assay: Inhibition of calf brain tubulin assembly at 10 uM by fluorometry in presence of pironetin
[17] = organism: Bos taurus; assay: Inhibition of calf brain tubulin assembly at 10 uM by fluorometry in presence of gossipol
[18] = organism: Bos taurus; assay: Inhibition of calf brain tubulin assembly at 10 uM by fluorometry in presence of noscapine
[19] = organism: Bos taurus; assay: Inhibition of calf brain tubulin assembly at 10 uM by fluorometry in presence of nocodazole
[20] = organism: Bos taurus; assay: Binding affinity to calf brain tubulin alpha/beta heterodimer assessed as increase in proton signal at […] by STD NMR analysis
Summary of the method: (§3)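 STD NMR with freshly prepared tubulin α/β heterodimer. Ligand:protein molar ratio 30:1 ([…], […]). Read-out: enhancement of ligand proton signals in STD spectra versus an off-resonance reference spectrum acquired without protein irradiation.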

[21] = organism: Bos taurus; assay: Binding affinity to calf brain tubulin alpha/beta heterodimer assessed as increase in proton signal at […] by STD NMR analysis in the presence of noscapine; summary of the method: as §3
[22] = system: SMMC-7721; assay: Antiproliferative activity against human SMMC7721 after 72 hrs by CellTiter Glo assay; type: functional, cell-based; conditions: SMMC-7721, 72 h; summary of the method: as §1
[23] = Antiproliferative activity against human MHCC97H after 72 hrs by CellTiter Glo assay; type: functional; summary of the method: as §1
[24] = system: Bel-7402; assay: Antiproliferative activity against human Bel7402 after 72 hrs by CellTiter Glo assay; type: functional, cell-based; conditions: Bel-7402, 72 h; summary of the method: as §1
[25] = Antiproliferative activity against human Hep3B after 72 hrs by CellTiter Glo assay; type: functional, Hep 3B2; summary of the method: as §1
[26] = system: HepG2; assay: Antiproliferative activity against human HepG2 after 72 hrs by CellTiter Glo assay; type: functional, cell-based; conditions: HepG2, 72 h; summary of the method: as §1
[27] = system: Huh-7; assay: Antiproliferative activity against human HuH7 after 72 hrs by CellTiter Glo assay; type: functional, cell-based; conditions: Huh-7, 72 h; summary of the method: as §1
[28] = Antiproliferative activity against human JHH2 after 72 hrs by CellTiter Glo assay; type: functional; summary of the method: as §1
[29] = Antiproliferative activity against human JHH4 after 72 hrs by CellTiter Glo assay; type: functional; summary of the method: as §1
[30] = Antiproliferative activity against human JHH7 after 72 hrs by CellTiter Glo assay; type: functional; summary of the method: as §1
[31] = Antiproliferative activity against human PLC/PRF/5 after 72 hrs by CellTiter Glo assay; type: functional; conditions: PLC-PRF-5, 72 h; summary of the method: as §1
[32] = Antiproliferative activity against human SNU182 after 72 hrs by CellTiter Glo assay; type: functional, cell-based; conditions: SNU-182, 72 h; summary of the method: as §1
[33] = system: SNU-387; assay: Antiproliferative activity against human SNU387 after 72 hrs by CellTiter Glo assay; type: functional, cell-based; conditions: SNU-387, 72 h; summary of the method: as §1
[34] = system: SNU-398; assay: Antiproliferative activity against human SNU398 after 72 hrs by CellTiter Glo assay; type: functional, cell-based; conditions: SNU-398, 72 h; summary of the method: as §1
[35] = system: SNU-423; assay: Antiproliferative activity against human SNU423 after 72 hrs by CellTiter Glo assay; type: functional, cell-based; conditions: SNU-423, 72 h; summary of the method: as §1
[36] = system: SNU-449; assay: Antiproliferative activity against human SNU449 after 72 hrs by CellTiter Glo assay; type: functional, cell-based; conditions: SNU-449, 72 h; summary of the method: as §1
[37] = system: SNU-475; assay: Antiproliferative activity against human SNU475 after 72 hrs by CellTiter Glo assay; type: functional, cell-based; conditions: SNU-475, 72 h; summary of the method: as §1
[38] = Metabolic stability in microsomes assessed as compound remaining; type: ADME, Microsome
[39] = Metabolic stability in S9 fraction assessed as compound remaining; type: ADME, subcellular
[40] = organism: Bos taurus; assay: Binding affinity to calf brain tubulin assessed as increase in fluorescence at 10 uM by fluorometry in presence of Mg2+
[41] = organism: Bos taurus; assay: Binding affinity to calf brain tubulin alpha/beta heterodimer by NOE method; type: tissue-based
Summary of the method: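 Transferred NOE (TR-NOESY) of ligand with tubulin α/β heterodimer at 500 MHz, 298 K. The sign of the NOE cross-peaks is compared between ligand with tubulin and free ligand. Bound conformation derived with molecular mechanics.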

COc1ccc2c(c1O)C(=O)O[C@@H]2[C@H]1c2c(cc3c(c2OC)OCO3)CCN1C
Activity [1]: inactive | pIC50 [2]: < 5.70 | pIC50 [3]: < 5.70 | Activity [4]: 33.5% | Activity [5]: 47.8% | Activity [6]: 15.2% | Activity [7]: 62.8% | Activity [8]: 23.3% | Activity [9]: 8.7%

COc1ccc2c(c1N)C(=O)O[C@@H]2[C@H]1c2c(cc3c(c2OC)OCO3)CCN1C
inhibition [10]: 50% | pEC50 [11]: 5.92 | fold change (FC) [1]: 11 | Activity [12]: 1.15 ×10⁵ /M | inhibition [13]: Active | inhibition [14]: Active | inhibition [15]: Active | inhibition [16]: Active | inhibition [17]: Active | inhibition [18]: Active | inhibition [19]: inactive | inhibition [20]: Active | inhibition [21]: Active | pIC50 [2]: 7.03 | pIC50 [3]: 6.62 | pIC50 [22]: 6.96 | pIC50 [23]: 6.45 | pIC50 [24]: 7.11 | pIC50 [25]: < 6.00 | pIC50 [26]: < 6.00 | pIC50 [27]: 6.66 | pIC50 [28]: < 6.00 | pIC50 [29]: 6.97 | pIC50 [30]: 6.50 | pIC50 [31]: 6.56 | pIC50 [32]: 6.29 | pIC50 [33]: 7.23 | pIC50 [34]: 6.49 | pIC50 [35]: 6.65 | pIC50 [36]: 6.55 | pIC50 [37]: 6.23 | Activity [4]: 22.9% | Activity [5]: 59.8% | Activity [6]: 13.8% | Activity [7]: 18% | Activity [8]: 67% | Activity [9]: 8.4% | Stability [38]: < 5% | Stability [39]: < 5% | Activity [40]: Active | Activity [41]: Active

COC(=O)Nc1nc2cc(C(=O)c3cccs3)ccc2[nH]1
Activity [12]: 4 ×10⁵ /M | inhibition [13]: Active | inhibition [14]: Active | inhibition [15]: Active | inhibition [16]: Active | inhibition [17]: Active | inhibition [18]: Active | inhibition [19]: inactive
